Assay results from PubChem BioAssay.
Calls of active or inactive are those of the source.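 The calls were made as follows, unless noted: active = primary screen active whose calcium signal fell more than 3 SD beyond the full-serotonin control mean in both duplicate plates; inactive = the rest.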

tested on: not listed separately; experiment: serotonin-gated TRPC4 signal block – cell-based, second counter screen, HEK293 TRPC4/5HT1a, Fluo-4, counter-screen for TRPC4 inhibitor project, confirmation (AID 434978); conditions: Fluo-4 calcium flux, at 10 µM, serotonin added to trigger calcium flux; hits give high values;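 also: serotonin given first at submaximal then at maximal dose after compound preincubation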
Outline: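 System: HEK293 line stably carrying TRPC4 plus 5HT1a receptor. Schedule: 110 s each for compound, submaximal and ECmax serotonin. Technique: kinetic Fluo-4 fluorescence readout of calcium flux. Replication: duplicate plates.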

SMILES	outcome
CC(C)c1ccc(NC(=S)N(C)CCc2ccccn2)cc1	inactive
CCN1CCN(c2ccc(S(=O)(=O)N3CCCCC3)cc2NC(=O)COc2ccccc2)CC1	inactive
COC(=O)c1ccccc1N=Nc1c(N)[nH][nH]c1=O	inactive
CCc1nc(NCCc2ccccn2)c2nnn(Cc3ccccc3F)c2n1	inactive
COC(=O)c1ccc(N2CCN(C)CC2)c(NC(=O)COc2ccccc2)c1	inactive
CCC1(c2ccc(F)cc2)NC(=O)N(CC(=O)c2cc(C)n(C3CC3)c2C)C1=O (stereo not given)	inactive
CCOC(=O)C1(CC2CCCCO2)CCN(Cc2c(C)cc(C)cc2-n2cccn2)CC1 (stereo not given)	inactive
Cc1ccc(Cl)cc1NC(=O)CNCC(c1ccccc1)N(C)C (stereo not given)	inactive
CCOC(=O)C1(CCOc2ccccc2)CCN(Cc2ccc3c(c2)OCCO3)CC1	inactive
CCOc1ccccc1CN1CCNC(=O)C1CC(=O)N(C)CCc1ccccn1 (stereo not given)	inactive
CN(CCc1ccccn1)C(=O)CC1C(=O)NCCN1Cc1ccccc1C(F)(F)F (stereo not given)	inactive
Cc1ccc(C)c(OCCCCCn2ccnc2)c1	inactive
O=C(C1CCCN(Cc2ccccc2F)C1)N1CCc2ccccc2C1 (stereo not given)	inactive
CCOC(=O)C1(CCCc2ccccc2)CCN(Cc2cn(CC)nc2C)CC1	inactive
NCCSc1c(-c2ccc(Cl)cc2)[nH]c2ccccc12	inactive
CN(C)CCCN(C(=O)c1ccc(C(=O)c2ccccc2)cc1)c1nc2ccc(F)cc2s1	inactive
COc1ccc(-c2nn(-c3ccccc3)cc2CNCc2cccnc2)c(F)c1	inactive
Cc1cc(Br)ccc1OCCn1ccnc1	inactive
C=CCn1c(CCNC(=O)C(C)(C)C)nc2ccccc21	inactive
Cc1cc(Cl)cc(C)c1OCCCCn1ccnc1	inactive

SMILES	outcome
Cc1sc2nc(CSc3ccccc3)nc(NCCN(C)C)c2c1C	inactive
CCN1CCN(c2c(S(=O)(=O)c3ccc(C)c(C)c3)cnc3ccc(F)cc23)CC1	inactive
Cc1ccc(C)c(OCCCCn2ccnc2)c1	inactive
Cc1ccccc1NC(=S)NCCc1ccccn1	inactive
CN(C)C(CNC(=O)Cc1cccc(C(F)(F)F)c1)c1ccco1 (stereo not given)	inactive
CCOc1ccccc1CN1CCNC(=O)C1CC(=O)NCCc1ccccn1 (stereo not given)	inactive
CCOc1ccc2ncc(C(=O)c3ccc(OC)cc3)c(N3CCN(CC)CC3)c2c1	inactive
Cc1cc(NC(=O)CN2CCc3ccccc3C2)nc2c1c(=O)oc1ccccc12	inactive
Cc1ccccc1C(=O)NNC(=S)NC(=O)c1ccccc1	inactive
CCOC(=O)C1CCCN(C(c2ccccn2)c2c(C)[nH]c3ccccc23)C1 (stereo not given)	inactive
COc1cc(/C=C/C(=O)c2ccc3c(c2)OCO3)cc(Cl)c1O	inactive
CN(C)C(CNC(=O)/C=C/c1cccc(Cl)c1)c1ccccc1 (stereo not given)	inactive
COc1ccc(C(=O)NC(=S)NNC(=O)c2c(-c3ccccc3)noc2C)cc1	inactive
O=S(=O)(c1ccc(Cl)cc1)N1CCN2CCCC2C1 (stereo not given)	inactive
Cc1ccc(-n2cc(CNCC3CC(=O)N(C4CC4)C3)c(-c3cccc(C)c3)n2)cc1 (stereo not given)	inactive
CCCCCSc1nnc2c(n1)OC(c1cccn1C)N(C(C)=O)c1ccccc1-2 (stereo not given)	inactive
CCCCC(c1nnnn1CC1CCCO1)N1CCN(c2nc3ccccc3s2)CC1 (stereo not given)	inactive
CCN(CCCNS(=O)(=O)c1cc(-c2cc(C)no2)ccc1C)Cc1ccccc1	inactive
COc1ccc(-c2nc(CN3CCC(C(=O)NC4CCCC4)CC3)c(C)o2)cc1OC	inactive
CCN(CC)CCSc1nc2ccc(OC)cc2[nH]1	inactive

tested on: TRPC4 (mouse), co-expressed with 5HT1a in HEK293; experiment: enhancement of serotonin-evoked TRPC4 response – cell-based, second counter screen, HEK293 TRPC4/5HT1a, Fluo-4, counter-screen for TRPC4 potentiator project, confirmation (AID 434979;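 active = signal rise over 3 SD above mean of control wells given weak agonist, in both repeats and first screen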); conditions: Fluo-4 calcium flux, at 10 µM, serotonin added at its EC20 dose; hits give high values

SMILES	outcome	potentiation
CC(C)c1ccc(NC(=S)N(C)CCc2ccccn2)cc1	inactive	
CCN1CCN(c2ccc(S(=O)(=O)N3CCCCC3)cc2NC(=O)COc2ccccc2)CC1	inactive	
COC(=O)c1ccccc1N=Nc1c(N)[nH][nH]c1=O		46.3% (active)
CCc1nc(NCCc2ccccn2)c2nnn(Cc3ccccc3F)c2n1	inactive	
COC(=O)c1ccc(N2CCN(C)CC2)c(NC(=O)COc2ccccc2)c1	inactive	
CCC1(c2ccc(F)cc2)NC(=O)N(CC(=O)c2cc(C)n(C3CC3)c2C)C1=O (stereo not given)		24.5% (active)
CCOC(=O)C1(CC2CCCCO2)CCN(Cc2c(C)cc(C)cc2-n2cccn2)CC1 (stereo not given)	inactive	
Cc1ccc(Cl)cc1NC(=O)CNCC(c1ccccc1)N(C)C (stereo not given)	inactive	
CCOC(=O)C1(CCOc2ccccc2)CCN(Cc2ccc3c(c2)OCCO3)CC1	inactive	
CCOc1ccccc1CN1CCNC(=O)C1CC(=O)N(C)CCc1ccccn1 (stereo not given)	inactive	
CN(CCc1ccccn1)C(=O)CC1C(=O)NCCN1Cc1ccccc1C(F)(F)F (stereo not given)	inactive	
Cc1ccc(C)c(OCCCCCn2ccnc2)c1	inactive	
O=C(C1CCCN(Cc2ccccc2F)C1)N1CCc2ccccc2C1 (stereo not given)	inactive	
CCOC(=O)C1(CCCc2ccccc2)CCN(Cc2cn(CC)nc2C)CC1	inactive	
NCCSc1c(-c2ccc(Cl)cc2)[nH]c2ccccc12	inactive	
CN(C)CCCN(C(=O)c1ccc(C(=O)c2ccccc2)cc1)c1nc2ccc(F)cc2s1	inactive	
COc1ccc(-c2nn(-c3ccccc3)cc2CNCc2cccnc2)c(F)c1	inactive	
Cc1cc(Br)ccc1OCCn1ccnc1	inactive	
C=CCn1c(CCNC(=O)C(C)(C)C)nc2ccccc21	inactive	
Cc1cc(Cl)cc(C)c1OCCCCn1ccnc1	inactive	

SMILES	outcome	potentiation
Cc1sc2nc(CSc3ccccc3)nc(NCCN(C)C)c2c1C	inactive	
CCN1CCN(c2c(S(=O)(=O)c3ccc(C)c(C)c3)cnc3ccc(F)cc23)CC1	inactive	
Cc1ccc(C)c(OCCCCn2ccnc2)c1	inactive	
Cc1ccccc1NC(=S)NCCc1ccccn1	inactive	
CN(C)C(CNC(=O)Cc1cccc(C(F)(F)F)c1)c1ccco1 (stereo not given)	inactive	
CCOc1ccccc1CN1CCNC(=O)C1CC(=O)NCCc1ccccn1 (stereo not given)	inactive	
CCOc1ccc2ncc(C(=O)c3ccc(OC)cc3)c(N3CCN(CC)CC3)c2c1	inactive	
Cc1cc(NC(=O)CN2CCc3ccccc3C2)nc2c1c(=O)oc1ccccc12	inactive	
Cc1ccccc1C(=O)NNC(=S)NC(=O)c1ccccc1	inactive	
CCOC(=O)C1CCCN(C(c2ccccn2)c2c(C)[nH]c3ccccc23)C1 (stereo not given)	inactive	
COc1cc(/C=C/C(=O)c2ccc3c(c2)OCO3)cc(Cl)c1O	inactive	
CN(C)C(CNC(=O)/C=C/c1cccc(Cl)c1)c1ccccc1 (stereo not given)	inactive	
COc1ccc(C(=O)NC(=S)NNC(=O)c2c(-c3ccccc3)noc2C)cc1	inactive	
O=S(=O)(c1ccc(Cl)cc1)N1CCN2CCCC2C1 (stereo not given)		25.7% (active)
Cc1ccc(-n2cc(CNCC3CC(=O)N(C4CC4)C3)c(-c3cccc(C)c3)n2)cc1 (stereo not given)	inactive	
CCCCCSc1nnc2c(n1)OC(c1cccn1C)N(C(C)=O)c1ccccc1-2 (stereo not given)	inactive	
CCCCC(c1nnnn1CC1CCCO1)N1CCN(c2nc3ccccc3s2)CC1 (stereo not given)	inactive	
CCN(CCCNS(=O)(=O)c1cc(-c2cc(C)no2)ccc1C)Cc1ccccc1	inactive	
COc1ccc(-c2nc(CN3CCC(C(=O)NC4CCCC4)CC3)c(C)o2)cc1OC	inactive	
CCN(CC)CCSc1nc2ccc(OC)cc2[nH]1	inactive	
